Data from ChEMBL document CHEMBL3098030, “Explorations of substituted urea functionality for the discovery of new activators of the heme-regulated inhibitor kinase” (J Med Chem, 2013).
Activity calls are given as the source filed them. The rule behind the calls is not given here.

How the values were obtained:
[1] = target: Eukaryotic translation initiation factor 2-alpha kinase 1 (Homo sapiens) (UniProt Q9BQI3); assay: Activation of HRI in human CRL-2813-pBISA-DL(ATF-4) reporter cells assessed as concentration required to obtain F-luciferase expression/R-luciferase expression ratio 3
Method in brief: (§1)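 Stably transfected CRL-2813-pBISA-DL(ATF-4) reporter cells treated with compounds in dose-response; firefly and renilla luciferases read by dual glow luciferase kit. Activity = firefly/renilla (F/R) ratio normalized to DMSO-treated wells (set at 1). Triplicate points fitted to logistic sigmoidal model by nonlinear least squares; C3X = concentration giving F/R = 3, Emax = maximal F/R.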

MCF7 [2] = assay: Antiproliferative activity against human MCF7 cells after 5 days by SRB assay in presence of HRI-targeting siRNA; type: functional, cell-based; details: MCF7, 120 h
MCF7 [3] = assay: Antiproliferative activity against human MCF7 cells after 5 days by SRB assay in presence of non-targeting siRNA; type: functional, cell-based; details: MCF7, 120 h
[4] = Antiproliferative activity against human CRL2813 cells after 5 days by SRB assay in presence of HRI-targeting siRNA; type: functional, cell-based; details: CRL2813, 120 h
[5] = Antiproliferative activity against human CRL2813 cells after 5 days by SRB assay in presence of non-targeting siRNA; type: functional, cell-based; details: CRL2813, 120 h
[6] = target: Eukaryotic translation initiation factor 2-alpha kinase 1 (Homo sapiens) (UniProt Q9BQI3); assay: Activation of HRI in human CRL-2813-pBISA-DL(ATF-4) reporter cells assessed as eIF2alpha phosphorylation after 10 hrs by dual-luciferase reporter gene assay in presence of siRNA relative to control
Method in brief: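 CRL-2813-pBISA-DL(ATF-4) reporter cells transiently transfected (Lipofectamine 2000) with HRI-targeting or non-targeting siRNA for 48 h, then treated with compounds or DMSO for 10 h. Firefly/renilla ratio by dual luciferase assay, normalized to vehicle. Triplicate, three independent experiments; mean±S.E.M.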

[7] = target: Eukaryotic translation initiation factor 2-alpha kinase 1 (Homo sapiens) (UniProt Q9BQI3); assay: Activation of HRI in human CRL2813 cells assessed as reduction in cyclin D1 mRNA expression at 7.5 to 15 uM after 6 hrs by RT-PCR analysis; type: cell-based
Method in brief: (§2)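 CRL-2813 cells incubated with 7.5 or 15 μM compound for 6 h; CHOP and cyclin D1 mRNA measured by real-time PCR. Each run in triplicate, mean of three independent experiments ±S.E.M.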

[8] = target: Eukaryotic translation initiation factor 2-alpha kinase 1 (Homo sapiens) (UniProt Q9BQI3); assay: Activation of HRI in human CRL2813 cells assessed as increase in CHOP mRNA expression at 7.5 to 15 uM after 6 hrs by RT-PCR analysis; type: cell-based; method in brief: as §2
[9] = target: Eukaryotic translation initiation factor 2-alpha kinase 1 (Homo sapiens) (UniProt Q9BQI3); assay: Activation of HRI in human CRL2813 cells assessed as reduction in cyclin D1 protein expression at 10 uM after 6 hrs by Western blotting analysis; type: cell-based
Method in brief: (§3)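 CRL-2813 melanoma cells grown in serum-containing medium without antibiotics to 70% confluence, treated 6 h (10 μM for CHOP/cyclin D1), lysed in M-PER on ice 30 min, protein by BCA. Equal protein on SDS-PAGE, probed with anti-pS51-eIF2α rabbit mAb, anti-total eIF2α mouse mAb, anti-CHOP, anti-cyclin D1, anti-actin. Three independent experiments.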

[10] = target: Eukaryotic translation initiation factor 2-alpha kinase 1 (Homo sapiens) (UniProt Q9BQI3); assay: Activation of HRI in human CRL2813 cells assessed as increase in CHOP protein expression at 10 uM after 6 hrs by Western blotting analysis; type: cell-based; method in brief: as §3
[11] = target: Eukaryotic translation initiation factor 2-alpha kinase 1 (Homo sapiens) (UniProt Q9BQI3); assay: Activation of HRI in human CRL2813 cells assessed as eIF2alpha phosphorylation after 6 hrs by Western blotting analysis; type: cell-based; method in brief: as §3
[12] = Cytotoxicity against human CRL2813 cells after 5 days by SRB assay; type: functional, cell-based; details: CRL2813, 120 h
Method in brief: (§4)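 CRL-2813 melanoma or NIH/3T3 fibroblasts seeded in 96-well plates, exposed 5 days to 0.5–20 μM compound; fixed in cold 10% TCA, bound sulforhodamine B measured. % growth = 100×(T−T0)/(C−T0). IC50 derived; triplicate, three independent experiments.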

[13] = target: Eukaryotic translation initiation factor 2-alpha kinase 1 (Homo sapiens) (UniProt Q9BQI3); assay: Activation of HRI in human CRL-2813-pBISA-DL(ATF-4) reporter cells assessed as reduction of ternary complex at 30 uM by dual-luciferase reporter gene assay relative to control; method in brief: as §1
[14] = Ratio of IC50 for human CRL2813 cells after 3 days by SRB assay in presence of HRI-targeting siRNA to IC50 for human CRL2813 cells after 3 days by SRB assay in presence of non-targeting siRNA
[15] = Ratio of IC50 for human CRL2813 cells after 3 days by SRB assay in presence of HRI-targeting siRNA to IC50 for human CRL2813 cells after 3 days by SRB assay in presence of non-targeting siRNA; type: functional
Method in brief: (§5)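 CRL-2813 cells transiently transfected (Lipofectamine 2000) with HRI-targeting or non-targeting siRNA, then treated with compound dose range; proliferation by SRB after 3 days. IC50 calculated per siRNA condition; ratio is HRI-siRNA over non-targeting IC50. Triplicate, three independent experiments; mean±S.E.M.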

[16] = Antiproliferative activity against human CRL2813 cells after 3 days by SRB assay in presence of HRI-targeting siRNA; type: functional, cell-based; details: CRL2813, 72 h; method in brief: as §5
[17] = Antiproliferative activity against human CRL2813 cells after 3 days by SRB assay in presence of non-targeting siRNA; type: functional, cell-based; details: CRL2813, 72 h; method in brief: as §5
[18] = target: Eukaryotic translation initiation factor 2-alpha kinase 1 (Homo sapiens) (UniProt Q9BQI3); assay: Activation of HRI in human CRL-2813-pBISA-DL(ATF-4) reporter cells assessed as eIF2alpha phosphorylation after 8 to 32 hrs by dual-luciferase reporter gene assay
Method in brief: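 Reporter CRL-2813-pBISA-DL(ATF-4) cells incubated with compounds for 8, 16 or 32 h. Firefly/renilla luciferase ratio measured by dual luciferase assay and normalized to vehicle-treated cells.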

[19] = Selectivity ratio of IC50 for mouse NIH/3T3 cells to IC50 for human CRL2813 cells; type: ADME, cell-based; details: NIH/3T3 cells and CRL2813 cells, read-out: Ratio IC50
NIH3T3 = assay: Cytotoxicity against mouse NIH/3T3 cells after 5 days by SRB assay; type: cell-based; details: NIH3T3, 120 h; method in brief: as §4

Chain of Eukaryotic translation initiation factor 2-alpha kinase 1 (Homo sapiens) (Q9BQI3 whole entry): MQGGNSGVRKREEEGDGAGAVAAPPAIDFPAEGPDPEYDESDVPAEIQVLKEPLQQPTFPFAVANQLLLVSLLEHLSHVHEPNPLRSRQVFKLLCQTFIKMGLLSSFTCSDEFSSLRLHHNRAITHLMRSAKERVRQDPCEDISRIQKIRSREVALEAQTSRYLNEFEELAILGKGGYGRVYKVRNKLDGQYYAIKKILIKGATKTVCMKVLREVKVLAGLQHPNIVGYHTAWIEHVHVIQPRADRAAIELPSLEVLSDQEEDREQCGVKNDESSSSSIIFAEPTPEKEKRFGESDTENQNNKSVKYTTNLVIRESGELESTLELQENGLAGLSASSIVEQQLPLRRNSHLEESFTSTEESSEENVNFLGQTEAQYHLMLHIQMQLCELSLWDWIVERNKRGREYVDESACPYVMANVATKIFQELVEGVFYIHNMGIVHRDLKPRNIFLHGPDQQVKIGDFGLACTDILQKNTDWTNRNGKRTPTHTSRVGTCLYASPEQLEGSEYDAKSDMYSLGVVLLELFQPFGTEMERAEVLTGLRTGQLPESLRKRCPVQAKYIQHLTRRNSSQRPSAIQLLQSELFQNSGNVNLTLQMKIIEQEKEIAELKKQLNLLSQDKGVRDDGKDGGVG

With `O=C(Nc1ccc([N+](=O)[O-])cc1)N[C@H]1CC[C@H](Oc2ccc(F)cc2)CC1` the Activity [1] was 6.7 µM, the IC50 (MCF7 [2]) was > 30 µM and the IC50 (MCF7 [3]) was 9.8 µM. The IC50 [4] was 12.2 µM, the IC50 [5] was 5.2 µM and the Activity [6] was “inactive”. For the same compound, the Activity [7] was “Active”, the Activity [8] was “Active” and the Activity [9] was “Active”. The Activity [10] was “Active”, the Activity [11] was “Active” and the IC50 [12] was 2.3 µM. For the same compound, the Ratio [13] was 9 and the “Ratio IC50” value [14] was 1.7.

For `O=C(Nc1cccc(C(F)(F)F)c1)N[C@H]1CC[C@H](Oc2cccc(F)c2)CC1`, the “Ratio IC50” value [15] was 7, the IC50 [16] was 29.9 µM and the IC50 [17] was 4.3 µM. The Activity [1] was 2.6 µM, the Activity [18] was “Active” and the IC50 [12] was 2.4 µM. For the same compound, the Ratio [13] was 7.23.

In the case of `O=C(Nc1cccc(C(F)(F)F)c1)N[C@H]1CC[C@@H](Oc2ccc(F)cc2)CC1`, the IC50 [16] is reported as 10.4 µM, the IC50 [17] is reported as 6 µM and the Activity [1] is reported as 4.5 µM. The IC50 (MCF7 [2]) was > 30 µM, the IC50 (MCF7 [3]) was 11.3 µM and the IC50 [4] was 10.4 µM. For the same compound, the IC50 [5] was 6 µM, the Activity [6] was “inactive” and the Activity [7] was “Active”. For the same compound, the Activity [8] was “Active”, the Activity [9] was “Active” and the Activity [10] was “Active”. For the same compound, the Activity [11] was “Active”, the IC50 [12] was 2.6 µM and the Ratio [13] was 11.8. The “Ratio IC50” value [14] was 1.7.

In the case of `O=C(Nc1cccc(C(F)(F)F)c1)N[C@H]1CC[C@H](Oc2ccccc2F)CC1`, the “Ratio IC50” value [15] is reported as 7, the IC50 [16] is reported as 21.9 µM and the IC50 [17] is reported as 2.8 µM. For the same compound, the Activity [1] was 3.2 µM, the Activity [18] was “Active” and the IC50 [12] was 2.45 µM. The Ratio [13] was 7.98.

With `O=C(Nc1ccc(OC(F)(F)F)cc1)N[C@H]1CC[C@H](Oc2ccc(F)cc2)CC1` the Activity [1] was 0.7 µM, the selectivity ratio [19] was 5 and the IC50 (NIH3T3) was 13.6 µM. It also gave an IC50 (MCF7 [2]) of 30 µM, an IC50 (MCF7 [3]) of 9.2 µM and an IC50 [4] of 7.4 µM. For the same compound, the IC50 [5] was 3.3 µM, the Activity [6] was “inactive” and the Activity [7] was “Active”. For the same compound, the Activity [8] was “Active”, the Activity [9] was “Active” and the Activity [10] was “Active”. For the same compound, the Activity [11] was “Active”, the IC50 [12] was 2.7 µM and the Ratio [13] was 15.3. The “Ratio IC50” value [14] was 1.7.

`O=C(Nc1ccc(C(F)(F)F)cc1)N[C@H]1CC[C@H](Oc2ccc(F)cc2)CC1` gave an Activity [1] of 1.6 µM, an IC50 (MCF7 [2]) of 29.5 µM and an IC50 (MCF7 [3]) of 8.4 µM. For the same compound, the IC50 [4] was 6.5 µM, the IC50 [5] was 3.1 µM and the Activity [6] was “inactive”. For the same compound, the Activity [7] was “Active”, the Activity [8] was “Active” and the Activity [9] was “Active”. For the same compound, the Activity [10] was “Active”, the Activity [11] was “Active” and the IC50 [12] was 2.8 µM. The Ratio [13] was 14 and the “Ratio IC50” value [14] was 1.7.
